Source: ChEMBL document CHEMBL2021900, “Discovery of cariprazine (RGH-188): a novel antipsychotic acting on dopamine D3/D2 receptors” (Bioorg Med Chem Lett, 2012)

Tests used:
D(2) dopamine receptor = D(2) dopamine receptor (Rattus norvegicus, UniProt P61169); test: Displacement of [3H]spiperone from dopamine D2 receptor in rat striatal membranes; type: cell membranes, Membrane
In short: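 Rat striatal membranes; [3H]spiperone 0.7 nM as radioligand; nonspecific binding defined with (+)-butaclamol. Ki values are means of two to four independent experiments, each with at least six concentrations in duplicate.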

D(3) dopamine receptor = D(3) dopamine receptor (Rattus norvegicus, UniProt P19020); test: Displacement of [3H]spiperone from rat recombinant dopamine D3 receptor expressed in Sf9 cells
Sequence of D(3) dopamine receptor (P19020 whole entry): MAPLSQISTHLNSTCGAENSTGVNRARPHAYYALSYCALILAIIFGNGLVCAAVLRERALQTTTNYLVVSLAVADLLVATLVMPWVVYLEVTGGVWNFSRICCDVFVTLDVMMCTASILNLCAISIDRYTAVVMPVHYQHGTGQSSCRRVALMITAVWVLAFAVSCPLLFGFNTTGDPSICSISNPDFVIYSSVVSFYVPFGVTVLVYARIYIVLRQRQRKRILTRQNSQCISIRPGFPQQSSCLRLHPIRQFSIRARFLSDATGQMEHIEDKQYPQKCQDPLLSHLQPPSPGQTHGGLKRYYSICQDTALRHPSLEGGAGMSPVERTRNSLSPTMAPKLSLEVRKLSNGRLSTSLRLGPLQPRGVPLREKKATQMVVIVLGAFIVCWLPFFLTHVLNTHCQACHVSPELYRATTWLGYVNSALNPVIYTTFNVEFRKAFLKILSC

Mus musculus = test: Antipsychotic activity in po dosed CD1 mouse assessed as reduction of apomorphine-induced climbing behaviour administered 1 hr before apomorphine challenge measured after 10 to 16 mins; type: functional
[1] = target: T1, Adrenergic receptor alpha-1 (Rattus norvegicus, UniProt P15823+P23944+P43140); test: Displacement of [3H]-prazosin from adrenergic alpha-1 receptor in rat cerebral cortical membranes; type: cell membranes, Membrane
T1 sequence (P15823 whole entry): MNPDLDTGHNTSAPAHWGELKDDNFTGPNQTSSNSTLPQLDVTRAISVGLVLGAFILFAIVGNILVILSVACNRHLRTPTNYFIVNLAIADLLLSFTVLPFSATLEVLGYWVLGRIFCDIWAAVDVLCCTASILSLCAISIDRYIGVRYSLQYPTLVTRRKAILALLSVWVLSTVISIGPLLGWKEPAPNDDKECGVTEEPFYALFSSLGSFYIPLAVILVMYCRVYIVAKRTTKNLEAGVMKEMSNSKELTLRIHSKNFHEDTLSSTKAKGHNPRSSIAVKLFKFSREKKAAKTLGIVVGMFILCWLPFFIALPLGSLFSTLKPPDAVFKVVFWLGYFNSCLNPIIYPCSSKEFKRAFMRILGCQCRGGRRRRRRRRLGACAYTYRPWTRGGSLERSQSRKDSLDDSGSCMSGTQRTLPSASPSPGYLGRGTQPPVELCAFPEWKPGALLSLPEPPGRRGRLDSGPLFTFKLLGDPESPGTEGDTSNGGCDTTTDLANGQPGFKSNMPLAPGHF
T1 sequence (P23944 whole entry): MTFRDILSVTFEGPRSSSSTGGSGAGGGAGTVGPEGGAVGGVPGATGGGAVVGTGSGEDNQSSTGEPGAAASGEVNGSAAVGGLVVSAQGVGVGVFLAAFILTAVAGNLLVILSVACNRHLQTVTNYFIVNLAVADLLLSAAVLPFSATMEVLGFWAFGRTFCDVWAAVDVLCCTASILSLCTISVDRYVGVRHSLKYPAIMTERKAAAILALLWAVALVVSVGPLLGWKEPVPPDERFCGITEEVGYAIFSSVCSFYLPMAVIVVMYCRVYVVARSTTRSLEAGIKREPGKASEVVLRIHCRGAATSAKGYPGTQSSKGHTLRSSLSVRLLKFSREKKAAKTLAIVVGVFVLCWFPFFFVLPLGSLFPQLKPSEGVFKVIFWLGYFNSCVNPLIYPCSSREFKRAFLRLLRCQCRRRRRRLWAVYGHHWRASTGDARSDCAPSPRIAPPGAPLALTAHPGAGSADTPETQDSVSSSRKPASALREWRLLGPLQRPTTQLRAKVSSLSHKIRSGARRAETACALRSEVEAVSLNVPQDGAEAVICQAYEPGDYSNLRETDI
T1 sequence (P43140 whole entry): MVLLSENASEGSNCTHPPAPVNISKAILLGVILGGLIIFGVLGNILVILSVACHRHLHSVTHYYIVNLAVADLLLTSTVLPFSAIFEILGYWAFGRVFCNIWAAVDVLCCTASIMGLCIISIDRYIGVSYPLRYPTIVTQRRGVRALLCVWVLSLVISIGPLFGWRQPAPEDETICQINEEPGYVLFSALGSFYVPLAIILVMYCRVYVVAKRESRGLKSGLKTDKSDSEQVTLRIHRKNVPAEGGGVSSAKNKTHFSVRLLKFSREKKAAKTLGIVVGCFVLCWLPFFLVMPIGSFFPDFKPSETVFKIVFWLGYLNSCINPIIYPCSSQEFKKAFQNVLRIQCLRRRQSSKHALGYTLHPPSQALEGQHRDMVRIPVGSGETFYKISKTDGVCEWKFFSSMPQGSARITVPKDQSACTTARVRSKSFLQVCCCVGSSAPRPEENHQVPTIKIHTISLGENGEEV
In short: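 Alpha-1 binding used rat cerebral cortical membranes with [3H]prazosin 0.5 nM, with phentolamine defining nonspecific binding. Ki values are means of two to four independent experiments, each with at least six concentrations in duplicate.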

Rattus norvegicus [2] = organism: Rattus norvegicus; test: Selectivity ratio of Ki for adrenergic alpha-1 receptor in rat cerebral cortical membranes to Ki for rat recombinant dopamine D3 receptor; type: cell membranes; conditions: Membrane
[3] = Apparent terminal half life in iv or po dosed rat; type: ADME, organism-based; conditions: in vivo, read-out: betat1/2(app) (converted)
Rattus norvegicus [4] = test: Induction of catalepsy in po dosed rat; type: organism-based; conditions: in vivo
[5] = Oral bioavailability in rat; type: ADME, organism-based; conditions: in vivo
[6] = Tmax in rat brain; type: ADME, tissue-based
D(1A) dopamine receptor = D(1A) dopamine receptor (Rattus norvegicus, UniProt P18901); test: Binding affinity to rat dopamine D1 receptor
Sequence of D(1A) dopamine receptor (P18901 whole entry): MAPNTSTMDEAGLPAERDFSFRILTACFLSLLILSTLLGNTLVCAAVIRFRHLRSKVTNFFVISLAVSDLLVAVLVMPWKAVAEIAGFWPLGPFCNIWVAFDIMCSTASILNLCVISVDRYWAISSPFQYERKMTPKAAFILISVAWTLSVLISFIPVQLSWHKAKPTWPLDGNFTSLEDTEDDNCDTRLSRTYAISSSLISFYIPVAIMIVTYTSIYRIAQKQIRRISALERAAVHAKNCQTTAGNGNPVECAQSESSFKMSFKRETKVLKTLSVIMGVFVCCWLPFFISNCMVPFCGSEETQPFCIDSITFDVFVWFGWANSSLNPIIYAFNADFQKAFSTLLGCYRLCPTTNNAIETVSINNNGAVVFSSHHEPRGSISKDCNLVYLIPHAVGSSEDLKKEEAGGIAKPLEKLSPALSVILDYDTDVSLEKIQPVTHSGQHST

[7] = Metabolic stability in human liver microsomes at 2.5 uM measured up to 20 mins; type: ADME, Microsome; conditions: read-out: Stability
In short: (§1)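 Compound incubated for up to 20 min with human or rat liver microsomes. Substrate consumption was followed over time; the plot was linear and was analysed by linear regression.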

[8] = Ratio of drug level in brain to plasma in iv or po dosed rat; type: ADME, organism-based; conditions: read-out: BPR
[9] = Binding affinity to human dopamine D4.2 receptor
D(1B) dopamine receptor = D(1B) dopamine receptor (Homo sapiens, UniProt P21918); test: Binding affinity to human dopamine D5 receptor
Sequence of D(1B) dopamine receptor (P21918 whole entry): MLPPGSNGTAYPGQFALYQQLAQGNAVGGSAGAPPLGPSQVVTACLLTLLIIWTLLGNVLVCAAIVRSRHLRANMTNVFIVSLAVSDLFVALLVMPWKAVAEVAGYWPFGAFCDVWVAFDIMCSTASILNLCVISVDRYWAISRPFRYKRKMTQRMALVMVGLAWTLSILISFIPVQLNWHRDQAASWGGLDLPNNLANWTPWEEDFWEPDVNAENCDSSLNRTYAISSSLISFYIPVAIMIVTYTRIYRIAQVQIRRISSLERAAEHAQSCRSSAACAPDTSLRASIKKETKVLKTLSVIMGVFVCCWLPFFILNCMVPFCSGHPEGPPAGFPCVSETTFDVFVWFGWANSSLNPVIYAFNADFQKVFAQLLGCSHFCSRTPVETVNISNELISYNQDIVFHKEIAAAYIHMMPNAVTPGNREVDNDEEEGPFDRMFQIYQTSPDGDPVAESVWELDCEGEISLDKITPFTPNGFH

[10] = Metabolic stability in rat liver microsomes at 2.5 uM measured up to 20 mins; type: ADME, Microsome; conditions: read-out: Stability; in short: as §1
[11] = Cmax in rat; type: ADME, organism-based; conditions: in vivo

Sequence of D(2) dopamine receptor (P61169 whole entry): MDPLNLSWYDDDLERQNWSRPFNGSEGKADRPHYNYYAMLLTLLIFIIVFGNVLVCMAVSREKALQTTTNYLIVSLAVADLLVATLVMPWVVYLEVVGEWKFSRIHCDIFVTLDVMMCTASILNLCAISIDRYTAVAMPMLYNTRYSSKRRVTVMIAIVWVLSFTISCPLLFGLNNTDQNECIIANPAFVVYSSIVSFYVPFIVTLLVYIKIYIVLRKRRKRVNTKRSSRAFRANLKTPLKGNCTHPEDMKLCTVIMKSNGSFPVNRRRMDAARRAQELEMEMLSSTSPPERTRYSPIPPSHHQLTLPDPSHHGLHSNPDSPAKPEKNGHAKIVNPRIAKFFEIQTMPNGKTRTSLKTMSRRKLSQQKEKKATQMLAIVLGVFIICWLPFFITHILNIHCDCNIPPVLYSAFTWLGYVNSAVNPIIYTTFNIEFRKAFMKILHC

Row | Structure (SMILES) | IC50 (D(2) dopamine receptor) [nM] | IC50 (D(3) dopamine receptor) [nM] | Ki (D(2) dopamine receptor) [nM] | Ki [1] [nM] | Ratio Ki (Rattus norvegicus [2]) | Ki (D(3) dopamine receptor) [nM] | ED50 (Mus musculus) [mg/kg] | further results
1 | CC(=O)N[C@H]1CC[C@H](CCN2CCN(c3cc(C#N)cc(C(F)(F)F)c3)CC2)CC1 | 143 | 1.9 | – | – | – | – | 1.54 | –
2 | CS(=O)(=O)N[C@H]1CC[C@H](CCN2CCN(Cc3cccc(C(F)(F)F)c3)CC2)CC1 | 158 | 11 | – | – | – | – | 1.34 | –
3 | CCNC(=O)N[C@H]1CC[C@H](CCN2CCN(c3cccc(Cl)c3Cl)CC2)CC1 | 16.9 | 0.34 | – | – | – | – | 0.38 | –
4 | CCOC(=O)N[C@H]1CC[C@H](CCN2CCN(Cc3cccc(C(F)(F)F)c3)CC2)CC1 | 25 | 5.1 | – | – | – | – | 5.37 | –
5 | CC(=O)N[C@H]1CC[C@H](CCN2CCN(c3cccc(Cl)c3Cl)CC2)CC1 | 2.3 | 0.29 | – | – | – | – | 0.17 | –
6 | CN(C)C(=O)N[C@H]1CC[C@H](CCN2CCN(c3cc(Cl)cc(Cl)c3)CC2)CC1 | – | – | – | – | – | – | – | remaining at 20 min, 2.5 µM [7]: 58%; remaining at 20 min, 2.5 µM [10]: 73%

Continued, in another order:

Row | IC50 (D(2) dopamine receptor) [nM] | IC50 (D(3) dopamine receptor) [nM] | Ki (D(2) dopamine receptor) [nM] | Ki [1] [nM] | Ratio Ki (Rattus norvegicus [2]) | Ki (D(3) dopamine receptor) [nM] | Structure (SMILES) | ED50 (Mus musculus) [mg/kg] | further results
7 | – | – | 8.2 | 34.9 | 52.8 | 0.66 | CN(C)C(=O)N[C@H]1CC[C@H](CCN2CCN(c3cc(Cl)ccc3Cl)CC2)CC1 | – | –
8 | – | – | 110 | 29.6 | 8.9 | 3.3 | CN(C)C(=O)N[C@H]1CC[C@H](CCN2CCN(c3ccc(Cl)c(Cl)c3)CC2)CC1 | – | –
9 | […] | – | – | 214 | – | – | CN(C)C(=O)N[C@H]1CC[C@H](CCN2CCN(c3cccc(Cl)c3Cl)CC2)CC1.Cl [CARIPRAZINE HYDROCHLORIDE] | – | half-life [3]: 2 h; MED (Rattus norvegicus [4]): > 85 mg/kg; bioavailability [5]: 52%; Tmax [6]: 0.5 h; IC50 (D(1A) dopamine receptor): > 1000 nM; remaining at 20 min, 2.5 µM [7]: 96%; Kp [8]: 7.6; IC50 [9]: > 1000 nM; IC50 (D(1B) dopamine receptor): > 1000 nM; remaining at 20 min, 2.5 µM [10]: 93%; Cmax [11]: 91 ng/mL
10 | – | – | 106 | 156 | 28.9 | 5.4 | CN(C)C(=O)N[C@H]1CC[C@H](CCN2CCN(c3ccc(Cl)cc3Cl)CC2)CC1 | – | –
